Measurements reported in ChEMBL document CHEMBL1145797, “Synthesis and antitumor activity of novel O-carbamoylmethyloxime derivatives of radicicol” (J Med Chem, 2003).

How the values were obtained:
3Y1 cell line = experiment: Concentration to inhibit growth of normal rat fibroblast cells (3Y1-B cells) after 72 h exposure; format: functional, cell-based; conditions: 3Y1, 72 h
In short: (§1)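 Cells precultured 24 h in DMEM with 10% fetal calf serum, then exposed to drug for 72 h. Viability read by MTT assay. IC50 taken as concentration giving 50% growth inhibition relative to control cultures.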

[1] = Concentration to inhibit growth of normal rat K-ras-transformed cells (KNRK 5.2 cells) after 72 hr exposure; format: functional; in short: as §1
NRK = experiment: Concentration to inhibit growth of normal rat kidney epithelial cells (NRK cells) after 72 hr exposure; format: functional, cell-based; in short: as §1
[2] = Concentration to inhibit growth of v-src-transformed cells (SR-3Y1 cells) after 72 h exposure; format: functional; conditions: Rattus norvegicus, SR3Y1, 72 h; in short: as §1
[3] = target: Proto-oncogene tyrosine-protein kinase Src (Rattus norvegicus, UniProt Q9WUD9); experiment: Inhibition of v-Src tyrosine kinase autophosphorylation in SR3Y1 cells after 15 hr exposure; format: cell-based
In short: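 SR-3Y1 cells exposed to drug 15 h, lysed on ice 20 min in Tris pH 7.5 RIPA-type buffer with protease inhibitors and 1 mM vanadate. Equal-protein lysates run on SDS-PAGE, blotted with anti-phosphotyrosine antibody, HRP secondary, ECL detection. IC50 = concentration halving tyrosine phosphorylation.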

[4] = Percent depletion of Raf-1 protein expression after 40h exposure at 0.2 uM in KNRK5.2 cells; format: functional, cell-based; conditions: Rattus norvegicus
In short: (§2)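 KNRK5.2 cells exposed to 0.2 µM drug for 40 h, then lysed. Equal-protein lysates Western blotted in duplicate for Raf-1 (rabbit polyclonal), phospho-MAPK (phosphospecific antibody) and total Erk2 (monoclonal). Read-out is % inhibition of phospho-Erk2 formation or % Raf-1 depletion.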

[5] = Inhibition of K-ras-induced MAPK phosphorylation in KNRK5.2 cells after 40h exposure at 0.2 uM; format: functional; conditions: Rattus norvegicus; in short: as §2
Mus musculus [6] = experiment: In vivo antitumor activity against BALB mice transplanted with human tumor (MX-1) Xenograft Model at a dose of 25 mg/kg by administering intravenously for 5 days and Mortality is calculated; format: functional; conditions: route intravenous
In short: (§3)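 Adult BALB/c nu/nu mice (n = 5) inoculated sc in the flank with human tumor cells: MX-1 on day -14, A431 on day -18. Drug dissolved in cremophor EL/N,N-dimethylacetamide/physiological saline (7.5:5:87.5) and given iv once daily on days 0-4. Animals monitored for lethal toxicity and body weight loss.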

Mus musculus [7] = experiment: In vivo antitumor activity against BALB mice transplanted with human tumor (MX-1) Xenograft Model at a dose of 50 mg/kg by administering intravenously for 5 days and Mortality is calculated; format: functional; conditions: route intravenous; in short: as §3
Mus musculus [8] = organism: Mus musculus; experiment: Dose required to produce lethal toxicity was determined; format: organism-based; conditions: in vivo; in short: as §3
Mus musculus [9] = experiment: In vivo antitumor activity against BALB mice transplanted with human tumor (A431) Xenograft Model at a dose of 50 mg/kg by administering intravenously for 5 days and Mortality is calculated; format: functional; conditions: route intravenous; in short: as §3
Mus musculus [10] = experiment: In vivo antitumor activity against BALB mice transplanted with human tumor (A431) Xenograft Model at a dose of 25 mg/kg by administering intravenously for 5 days and T/C value was calculated on 7th day; format: functional; conditions: dose 50 mg/kg; route intravenous; in the assay text read “50 mg/kg” for “25 mg/kg”
In short: (§4)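 Adult BALB/c nu/nu mice (n = 5), tumor cells inoculated sc in the flank (MX-1 day -14, A431 day -18). Drug in cremophor EL/N,N-dimethylacetamide/saline (7.5:5:87.5), given iv daily days 0-4. Tumor volume = length × width²/2. T/C = mean V/V0 of treated over control. Mann–Whitney U test.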

Mus musculus [11] = experiment: In vivo antitumor activity against BALB mice transplanted with human tumor (MX-1) using Xenograft Model at a dose of 50 mg/kg by administering intravenously for 5 days and T/C value was calculated on 11th day; format: functional; conditions: route intravenous; in short: as §4
Mus musculus [12] = experiment: In vivo antitumor activity against BALB mice transplanted with human tumor (MX1) Xenograft Model at a dose of 25 mg/kg by administering intravenously for 5 days and T/C value was calculated on 11th day; format: functional; conditions: route intravenous; in short: as §4

SMILES	IC50 (3Y1 cell line)	IC50 [1]	IC50 (NRK)	IC50 [2]	IC50 [3]	Depletion [4]	inhibition at 0.2 µM [5]	Mortality (Mus musculus [6])	Mortality (Mus musculus [7])	Lethal toxicity (Mus musculus [8])	Mortality (Mus musculus [9])	T/C min (Mus musculus [10])	T/C min (Mus musculus [11])	T/C min (Mus musculus [12])
C[C@@H]1C[C@H]2O[C@@H]2\C=C/C=C/C(=N\OCC(=O)N(CCO)CCO)Cc2c(Cl)c(O)cc(O)c2C(=O)O1	> 3 µM	2.9 µM	> 3 µM	1.1 µM	> 1 µM	–	–	–	–	–	–	–	–	–
C[C@@H]1C[C@H]2O[C@@H]2\C=C/C=C/C(=N\OCC(=O)N2CCC(O)CC2)Cc2c(Cl)c(O)cc(O)c2C(=O)O1	> 3 µM	> 3 µM	> 3 µM	> 3 µM	–	–	–	–	–	–	–	–	–	–
C[C@@H]1C[C@H]2O[C@@H]2\C=C/C=C/C(=N\OCC(=O)N2CCCCC2)Cc2c(Cl)c(O)cc(O)c2C(=O)O1	0.0083 µM	0.014 µM	0.018 µM	0.0061 µM	0.025 µM	74%	95%	0	0	100 mg/kg	0	0.44	0.17	0.54
C[C@@H]1C[C@H]2O[C@@H]2\C=C/C=C/C(=N\OCC(=O)Nc2cccnc2)Cc2c(Cl)c(O)cc(O)c2C(=O)O1	0.2 µM	0.12 µM	0.24 µM	0.051 µM	0.054 µM	–	–	–	–	–	–	–	–	–
C[C@@H]1C[C@H]2O[C@@H]2\C=C/C=C/C(=N\OCC(=O)NC2CCCCC2)Cc2c(Cl)c(O)cc(O)c2C(=O)O1	0.067 µM	0.073 µM	0.19 µM	0.0057 µM	0.21 µM	–	–	–	–	–	–	–	–	–
C[C@@H]1C[C@H]2O[C@@H]2\C=C/C=C/C(=N\OCC(=O)N2CCC(N3CCCCC3)CC2)Cc2c(Cl)c(O)cc(O)c2C(=O)O1	> 3 µM	> 3 µM	3 µM	> 3 µM	–	–	–	–	–	–	–	–	–	–
COc1ccc(NC(=O)CO\N=C2/C=C/C=C\[C@H]3O[C@@H]3C[C@@H](C)OC(=O)c3c(O)cc(O)c(Cl)c3C2)cc1	0.1 µM	0.081 µM	0.26 µM	0.058 µM	0.39 µM	–	–	–	–	–	–	–	–	–
C[C@@H]1C[C@H]2O[C@@H]2\C=C/C=C/C(=N\OCC(=O)Nc2ccccc2)Cc2c(Cl)c(O)cc(O)c2C(=O)O1	0.62 µM	0.29 µM	0.32 µM	0.12 µM	0.043 µM	–	–	–	–	–	–	–	–	–
C[C@@H]1C[C@H]2O[C@@H]2\C=C/C=C/C(=N\OCC(=O)N2CCCC2)Cc2c(Cl)c(O)cc(O)c2C(=O)O1	0.055 µM	0.039 µM	0.034 µM	0.02 µM	0.07 µM	–	–	–	–	–	–	–	–	–
CCN(CC)CCNC(=O)CO\N=C1/C=C/C=C\[C@H]2O[C@@H]2C[C@@H](C)OC(=O)c2c(O)cc(O)c(Cl)c2C1	> 3 µM	> 3 µM	> 3 µM	2.3 µM	> 1 µM	–	–	–	–	–	–	–	–	–
C[C@@H]1C[C@H]2O[C@@H]2\C=C/C=C/C(=N\OCC(=O)NC2CCCC2)Cc2c(Cl)c(O)cc(O)c2C(=O)O1	0.041 µM	0.045 µM	0.041 µM	0.0098 µM	0.014 µM	–	–	–	–	–	–	–	–	–
CCOCCNC(=O)CO\N=C1/C=C/C=C\[C@H]2O[C@@H]2C[C@@H](C)OC(=O)c2c(O)cc(O)c(Cl)c2C1	0.39 µM	0.23 µM	0.26 µM	0.093 µM	> 1 µM	–	–	–	–	–	–	–	–	–
C[C@@H]1C[C@H]2O[C@@H]2\C=C/C=C/C(=N\OCC(=O)NCC2CCCCC2)Cc2c(Cl)c(O)cc(O)c2C(=O)O1	0.18 µM	0.14 µM	0.21 µM	0.02 µM	0.017 µM	–	–	–	–	–	–	–	–	–
C[C@@H]1C[C@H]2O[C@@H]2\C=C/C=C/C(=N\OCC(=O)N2CCCCCC2)Cc2c(Cl)c(O)cc(O)c2C(=O)O1	< 0.0041 µM	0.0064 µM	0.0073 µM	< 0.0041 µM	0.067 µM	–	–	–	–	–	–	–	–	–
C[C@@H]1C[C@H]2O[C@@H]2\C=C/C=C/C(=N\OCC(=O)N2CCN(C)CC2)Cc2c(Cl)c(O)cc(O)c2C(=O)O1	1 µM	1.5 µM	1.2 µM	0.47 µM	–	–	–	–	–	–	–	–	–	–
C[C@@H]1C[C@H]2O[C@@H]2\C=C/C=C/C(=N\OCC(=O)NCCc2cccn2C)Cc2c(Cl)c(O)cc(O)c2C(=O)O1	0.6 µM	0.38 µM	1.2 µM	0.084 µM	> 1 µM	–	–	–	–	–	–	–	–	–
COC(=O)CNC(=O)CO\N=C1/C=C/C=C\[C@H]2O[C@@H]2C[C@@H](C)OC(=O)c2c(O)cc(O)c(Cl)c2C1	0.79 µM	0.57 µM	0.7 µM	0.24 µM	0.36 µM	–	–	–	–	–	–	–	–	–
C[C@@H]1C[C@H]2O[C@@H]2/C=C\C=C\C(=O)Cc2c(Cl)c(O)cc(O)c2C(=O)O1 [RADICICOL]	0.7 µM	0.11 µM	0.29 µM	0.059 µM	0.18 µM	–	–	–	–	–	–	–	–	–
C[C@@H]1C[C@H]2O[C@@H]2\C=C/C=C/C(=N\OCC(=O)NCc2cccnc2)Cc2c(Cl)c(O)cc(O)c2C(=O)O1	0.67 µM	0.48 µM	0.51 µM	0.29 µM	> 1 µM	–	–	–	–	–	–	–	–	–
C[C@@H]1C[C@H]2O[C@@H]2\C=C/C=C/C(=N\OCC(=O)N2CCC(C(N)=O)CC2)Cc2c(Cl)c(O)cc(O)c2C(=O)O1	> 3 µM	> 3 µM	> 3 µM	> 3 µM	–	–	–	–	–	–	–	–	–	–
C[C@@H]1C[C@H]2O[C@@H]2\C=C/C=C/C(=N\OCC(=O)NCCO)Cc2c(Cl)c(O)cc(O)c2C(=O)O1	2.8 µM	2.2 µM	> 3 µM	1.5 µM	> 1 µM	–	–	–	–	–	–	–	–	–
CCN(CC)c1ccc(NC(=O)CO\N=C2/C=C/C=C\[C@H]3O[C@@H]3C[C@@H](C)OC(=O)c3c(O)cc(O)c(Cl)c3C2)cc1	0.49 µM	0.24 µM	0.52 µM	0.1 µM	< 0.01 µM	–	–	–	–	–	–	–	–	–
C[C@@H]1C[C@H]2O[C@@H]2\C=C/C=C/C(=N\OCC(=O)N2CCOCC2)Cc2c(Cl)c(O)cc(O)c2C(=O)O1	0.31 µM	0.34 µM	0.34 µM	0.13 µM	0.14 µM	–	–	–	–	–	–	–	–	–
